In ChEMBL document CHEMBL4219255, “Targeting Transient Receptor Potential Vanilloid 1 (TRPV1) Channel Softly: The Discovery of Passerini Adducts as a Topical Treatment for Inflammatory Skin Disorders” (J Med Chem, 2018):

What was measured:
[1] = target: T1, Transient receptor potential cation channel subfamily V member 1 (Homo sapiens, UniProt Q8NER1); assay: Agonist activity at TRPV1 (unknown origin) expressed in human SH-SY5Y cells assessed as increase in calcium influx after 25 mins by Fluo-4 NW dye-based fluorescence assay; assay type: cell-based
[2] = Drug metabolism in human HaCaT cells assessed as residual substrate levels at 25 uM up to 240 mins by HPLC-UV analysis; assay type: ADME, cell-based; conditions: read-out: Stability
[3] = Drug metabolism in human plasma assessed as residual substrate levels at 100 uM up to 20 mins by HPLC-UV analysis; assay type: ADME, cell-free; conditions: read-out: Stability
[4] = Drug metabolism in human liver S9 fraction assessed as residual substrate levels at 50 uM up to 60 mins by HPLC-UV analysis; assay type: ADME, subcellular; conditions: read-out: Stability
[5] = Drug metabolism in human keratinocytes assessed as residual substrate levels at 50 uM up to 120 mins by HPLC-UV analysis; assay type: ADME, cell-based, Keratinocyte; conditions: read-out: Stability
[6] = Drug metabolism in human fibroblast cells assessed as residual substrate levels at 50 uM up to 120 mins by HPLC-UV analysis; assay type: ADME, cell-based; conditions: read-out: Stability
Liver carboxylesterase 1 [7] = target: T2, Liver carboxylesterase 1 (Homo sapiens, UniProt P23141); assay: Drug metabolism assessed as recombinant human CE1-mediated compound hydrolysis by measuring rate constant at 50 uM up to 30 mins by LC-UV analysis; assay type: ADME; conditions: 0.5 h
T2 sequence (P23141 whole entry): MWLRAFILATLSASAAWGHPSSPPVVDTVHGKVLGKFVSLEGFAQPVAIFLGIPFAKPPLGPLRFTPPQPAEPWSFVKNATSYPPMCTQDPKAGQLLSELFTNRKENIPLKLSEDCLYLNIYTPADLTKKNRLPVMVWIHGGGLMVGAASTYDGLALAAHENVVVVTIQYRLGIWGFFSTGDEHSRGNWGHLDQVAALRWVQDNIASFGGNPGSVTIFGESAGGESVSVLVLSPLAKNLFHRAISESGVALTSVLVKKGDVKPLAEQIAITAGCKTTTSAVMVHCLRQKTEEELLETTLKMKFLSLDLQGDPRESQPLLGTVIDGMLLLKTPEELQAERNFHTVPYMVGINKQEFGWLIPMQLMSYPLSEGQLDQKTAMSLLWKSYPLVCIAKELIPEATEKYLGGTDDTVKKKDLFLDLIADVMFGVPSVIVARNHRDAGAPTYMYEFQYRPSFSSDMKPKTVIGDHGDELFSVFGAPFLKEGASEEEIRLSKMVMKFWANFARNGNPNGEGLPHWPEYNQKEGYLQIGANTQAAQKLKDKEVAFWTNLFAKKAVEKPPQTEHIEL
How it was run: (§1)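 Recombinant human carboxylesterase isoforms 1 and 2 were each incubated with the test ester. Hydrolysis was followed by HPLC-UV, tracking the disappearance of the substrate over incubation time relative to the initial amount. Chromatograms were also checked for peaks of the expected hydrolysis metabolites.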

Cocaine esterase [8] = target: T3, Cocaine esterase (Homo sapiens, UniProt O00748); assay: Drug metabolism assessed as recombinant human CE2-mediated compound hydrolysis by measuring rate constant at 50 uM up to 30 mins by LC-UV analysis; assay type: ADME; conditions: 0.5 h; how it was run: as §1
T3 sequence (O00748 whole entry): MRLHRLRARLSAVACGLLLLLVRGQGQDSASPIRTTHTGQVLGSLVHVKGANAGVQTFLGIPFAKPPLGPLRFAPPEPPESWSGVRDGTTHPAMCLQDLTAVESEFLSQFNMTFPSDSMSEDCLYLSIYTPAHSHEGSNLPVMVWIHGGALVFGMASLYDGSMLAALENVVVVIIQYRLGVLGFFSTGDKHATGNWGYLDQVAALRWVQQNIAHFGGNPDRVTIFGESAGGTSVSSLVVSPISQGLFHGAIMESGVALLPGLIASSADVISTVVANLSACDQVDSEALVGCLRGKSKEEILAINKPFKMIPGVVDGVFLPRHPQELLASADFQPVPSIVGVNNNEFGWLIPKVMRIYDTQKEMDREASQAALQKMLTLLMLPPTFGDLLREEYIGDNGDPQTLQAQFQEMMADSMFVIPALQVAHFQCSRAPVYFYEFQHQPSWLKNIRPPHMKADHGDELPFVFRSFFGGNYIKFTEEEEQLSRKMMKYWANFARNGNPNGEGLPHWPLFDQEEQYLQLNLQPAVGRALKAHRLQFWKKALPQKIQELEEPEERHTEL

[9] = target: T4, Liver carboxylesterase 1 (CE1) (Homo sapiens, UniProt P23141); assay: Drug metabolism assessed as recombinant human CE1-mediated compound hydrolysis by measuring compound half life at 50 uM up to 30 mins by LC-UV analysis; assay type: ADME; how it was run: as §1
T4 sequence (P23141 whole entry): T2 sequence (P23141 whole entry)

Cocaine esterase (CE2) [10] = target: T5, Cocaine esterase (CE2) (Homo sapiens, UniProt O00748); assay: Drug metabolism assessed as recombinant human CE2-mediated compound hydrolysis by measuring compound half life at 50 uM up to 30 mins by LC-UV analysis; assay type: ADME; how it was run: as §1
T5 sequence (O00748 whole entry): T3 sequence (O00748 whole entry)

[11] = Drug metabolism in human liver microsomes assessed as glucuronide metabolite formation at 50 uM in presence of UDPGA after 60 mins by LC-ESI-MS analysis; assay type: ADME, microsome; conditions: 1 h
[12] = Drug metabolism in human liver microsomes assessed as sulfate conjugate formation at 50 uM in presence of UDPGA after 60 mins by LC-ESI-MS analysis; assay type: ADME, microsome; conditions: 1 h
[13] = Drug metabolism in human liver cytosol assessed as glucuronide metabolite formation at 50 uM in presence of UDPGA after 60 mins by LC-ESI-MS analysis; assay type: ADME, subcellular; conditions: 1 h
[14] = Drug metabolism in human liver cytosol assessed as sulfate conjugate formation at 50 uM in presence of UDPGA after 60 mins by LC-ESI-MS analysis; assay type: ADME, subcellular; conditions: 1 h
[15] = target: T1, Transient receptor potential cation channel subfamily V member 1; assay: Agonist activity at TRPV1 (unknown origin) expressed in human SH-SY5Y cells assessed as increase in calcium influx at 1 uM after 25 mins by Fluo-4 NW dye-based fluorescence assay relative to capsaicin
Liver carboxylesterase 1 [16] = target: T2, Liver carboxylesterase 1; assay: Drug metabolism assessed as recombinant human CE1-mediated compound hydrolysis by measuring rate constant at 50 uM up to 60 mins by LC-UV analysis; assay type: ADME; conditions: 1 h
Cocaine esterase [17] = target: T3, Cocaine esterase; assay: Drug metabolism assessed as recombinant human CE2-mediated compound hydrolysis by measuring rate constant at 50 uM up to 60 mins by LC-UV analysis; assay type: ADME; conditions: 1 h
[18] = target: T4, Liver carboxylesterase 1 (CE1); assay: Drug metabolism assessed as recombinant human CE1-mediated compound hydrolysis by measuring compound half life at 50 uM up to 60 mins by LC-UV analysis; assay type: ADME
Cocaine esterase (CE2) [19] = target: T5, Cocaine esterase (CE2); assay: Drug metabolism assessed as recombinant human CE2-mediated compound hydrolysis by measuring compound half life at 50 uM up to 60 mins by LC-UV analysis; assay type: ADME
[20] = target: T4, Liver carboxylesterase 1 (CE1); assay: Drug metabolism assessed as recombinant human CE1-mediated compound hydrolysis by measuring compound intrinsic clearance at 50 uM up to 60 mins by LC-UV analysis; assay type: ADME
[21] = target: T1, Transient receptor potential cation channel subfamily V member 1; assay: Antagonist activity at TRPV1 (unknown origin) expressed in human SH-SY5Y cells assessed as inhibition of capsaicin-induced calcium increase after 25 mins by Fluo-4 NW dye-based fluorescence assay; assay type: cell-based
[22] = target: T1, Transient receptor potential cation channel subfamily V member 1; assay: Antagonist activity at TRPV1 (unknown origin) expressed in human SH-SY5Y cells assessed as inhibition of capsaicin-induced calcium influx at 1 uM after 25 mins by Fluo-4 NW dye-based fluorescence assay relative to capsaicin; assay type: cell-based
Mus musculus = assay: Toxicity in C57BL/6 mouse assessed as change in body temperature at 3 mg/kg, iv after 120 mins; assay type: organism-based; conditions: in vivo, 2 h

T1 sequence (Q8NER1 whole entry): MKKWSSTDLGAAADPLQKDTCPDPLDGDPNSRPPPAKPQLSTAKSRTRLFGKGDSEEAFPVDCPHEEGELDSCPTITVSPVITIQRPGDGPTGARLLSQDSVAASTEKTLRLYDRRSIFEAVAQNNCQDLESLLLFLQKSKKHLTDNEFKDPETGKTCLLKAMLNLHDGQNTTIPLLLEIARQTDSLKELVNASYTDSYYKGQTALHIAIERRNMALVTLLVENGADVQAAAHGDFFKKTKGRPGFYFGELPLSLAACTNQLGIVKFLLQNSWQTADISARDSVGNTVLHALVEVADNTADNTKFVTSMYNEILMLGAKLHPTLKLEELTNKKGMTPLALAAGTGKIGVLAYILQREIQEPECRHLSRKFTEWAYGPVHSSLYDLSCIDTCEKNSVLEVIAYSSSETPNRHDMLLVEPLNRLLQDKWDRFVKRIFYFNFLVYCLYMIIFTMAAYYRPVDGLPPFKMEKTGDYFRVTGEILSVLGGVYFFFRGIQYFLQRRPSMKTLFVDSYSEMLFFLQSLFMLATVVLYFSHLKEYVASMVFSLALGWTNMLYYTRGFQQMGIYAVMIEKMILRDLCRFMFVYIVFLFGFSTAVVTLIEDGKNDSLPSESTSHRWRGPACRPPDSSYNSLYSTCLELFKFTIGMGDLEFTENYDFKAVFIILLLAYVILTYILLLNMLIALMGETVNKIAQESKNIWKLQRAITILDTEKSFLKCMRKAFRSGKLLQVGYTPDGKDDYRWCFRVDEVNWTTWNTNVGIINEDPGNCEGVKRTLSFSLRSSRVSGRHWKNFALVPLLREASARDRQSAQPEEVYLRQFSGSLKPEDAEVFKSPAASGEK

| remaining at 4 h, 25 µM [2] [%] | remaining at 20 min, 100 µM [3] [%] | remaining at 1 h, 50 µM [4] [%] | remaining at 2 h, 50 µM [5] [%] | remaining at 2 h, 50 µM [6] [%] | Drug metabolism [11] | Drug metabolism [12] | Drug metabolism [13] | Drug metabolism [14] | K (Liver carboxylesterase 1 [16]) [min⁻¹] | K (Cocaine esterase [17]) [min⁻¹] | half-life at 50 µM [18] [min] | half-life at 50 µM (Cocaine esterase (CE2) [19]) [min] | microsomal CLint at 50 µM [20] [µL/min/mg] | Compound | EC50 [1] [µM] | Activity [15] [%] | also measured |
| --- | --- | --- | --- | --- | --- | --- | --- | --- | --- | --- | --- | --- | --- | --- | --- | --- | --- |
| 97.9 | 105 | 70.9 | 70.2 | 59.6 | Metabolite_Notdetected | Metabolite_Notdetected | Metabolite_Notdetected | Metabolite_Notdetected | 0.0608 | 0.0497 | 11.4 | 14 | 56 | CC(C)=CCC/C(C)=C/CC/C(C)=C/CC/C=C(\C)CC/C=C(\C)CCC(=O)OCC(=O)NCc1ccc(O)c(O)c1 | 0.04 | 78.4 | – |
| 99.5 | 100 | 50.1 | 104 | 100 | Metabolite_Notdetected | Metabolite_Notdetected | Metabolite_Notdetected | Metabolite_Notdetected | 0.0129 | 0.0877 | 53.8 | 7.9 | 13 | COc1cc(CNC(=O)COC(=O)/C=C(\C)CCC=C(C)C)c(I)cc1O | – | – | IC50 [21]: 0.09 µM; inhibition [22]: 90.1% |
| – | – | – | – | – | – | – | – | – | – | – | – | – | – | CC(C)(C)c1ccc(NC(=O)N2CCN(c3ncccc3Cl)CC2)cc1 | – | – | Activity (Mus musculus): Toxic |

| Compound | remaining at 4 h, 25 µM [2] [%] | remaining at 20 min, 100 µM [3] [%] | remaining at 1 h, 50 µM [4] [%] | remaining at 2 h, 50 µM [5] [%] | remaining at 2 h, 50 µM [6] [%] | Drug metabolism [11] | Drug metabolism [12] | Drug metabolism [13] | Drug metabolism [14] | K (Liver carboxylesterase 1 [16]) [min⁻¹] | K (Cocaine esterase [17]) [min⁻¹] | half-life at 50 µM [18] [min] | half-life at 50 µM (Cocaine esterase (CE2) [19]) [min] | microsomal CLint at 50 µM [20] [µL/min/mg] | EC50 [1] [µM] | Activity [15] [%] | also measured |
| --- | --- | --- | --- | --- | --- | --- | --- | --- | --- | --- | --- | --- | --- | --- | --- | --- | --- |
| CCCCCCCCCCCC(=O)OCC(=O)NCc1ccc(O)c(OC)c1 | 84.5 | 89.6 | 0 | 22.2 | 19.5 | Metabolite_Notdetected | Metabolite_Notdetected | Metabolite_Notdetected | Metabolite_Notdetected | – | – | – | – | – | 0.37 | 65.1 | K (Liver carboxylesterase 1 [7]): 0.0465 min⁻¹; K (Cocaine esterase [8]): 0.0376 min⁻¹; half-life at 50 µM [9]: 14.9 min; half-life at 50 µM (Cocaine esterase (CE2) [10]): 18.6 min |
